INS-1E rescue: rescue of cytokine-induced death in INS-1E beta cells | INS-1E cytokine-induced death, ATP luminescence, 48 h; normalised: neutral wells 0, positive control 100 | protection from cytokine-induced ATP loss, % at 10 µM | 20,000 tested, 0.1% active;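 active = mean replicate protection from cytokine-induced ATP loss at least 50% and at least 75% of replicates each reaching 50%; inconclusive = meets only one of the two criteria, mean or replicate share; inactive = fails both the mean and replicate share criteria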
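Material: INS-1E rat cells; Quantity: 8000 cells/well; Buffer or medium: phenol-red-free RPMI with 5% fetal bovine serum; Probe or stimulus: cytokine cocktail of IFN-γ, TNF-α and IL-1β; Compound dosing: single test concentration per compound, delivered by pin transfer; Incubation: 48 h co-treatment, 10 min post-lysis read; Signal: CellTiter-Glo luminescence.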
A1 apoptosis 2: A1 inhibition read as caspase activation; caspase activation, % (concentration not given with the values); AID 2465; 24,000 tested, under 10 active; MEF A1-2A-BIM cells, caspase-Glo luminescence, 3 h; percent of clofoctol response, DMSO zero; in the data active = caspase activation above about 5.9%; inconclusive = no clear call, values can overlap the other calls; inactive = below about 2.2%
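Material: A1-2A-BIM-expressing MEF cells. Buffer or medium: RPMI-1640 plus 10% FBS. Incubation: cells settled overnight, compound exposure 3 h at 37 °C, 5% CO2. Signal: Caspase-Glo 3/7 luminescence, 1 h at room temperature.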
T cruzi HTS: inhibitors of intracellular Trypanosoma cruzi; intracellular Trypanosoma cruzi in host cells, plate reader; activity score (inhibition), % at 5.01 µM; 22,000 tested, 4.9% active; in the data active = activity score above about 55%; inconclusive = no clear call, values can overlap the other calls;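 also: parasites and compound incubated about four days before reading; 0% = median of neutral control wells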
* = called active by the depositor; u = inconclusive; x = no result given. Many of the other results were omitted from the sample, so hits are more common in it than they were.

SMILES	INS-1E rescue	A1 apoptosis 2	T cruzi HTS
C[C@@H]1CN([C@H](C)CO)C(=O)Cc2cc(NC(=O)Nc3ccccc3)ccc2O[C@H]1CN(C)Cc1ccc2c(c1)OCO2	-6	-1	-9
C[C@@H]1CN([C@@H](C)CO)C(=O)Cc2cc(NC(=O)Nc3ccc(C(F)(F)F)cc3)ccc2O[C@@H]1CN(C)Cc1ccncc1	-17	1	69*
[N-]=[N+]=NCc1ccccc1C[C@@]1(C(N)=O)N=C(c2ccc(OCCCO)cc2)O[C@@H]1c1ccccc1	x	-1	x
C[C@@H]1CN([C@H](C)CO)C(=O)c2cccc(NC(=O)c3ccncc3)c2O[C@@H]1CN(C)C(=O)Nc1ccccc1	1	1	-22
C[C@@H]1CN([C@H](C)CO)C(=O)Cc2cc(N(C)C)ccc2O[C@@H]1CN(C)Cc1ccc(C(F)(F)F)cc1	-1	-1	-4
C[C@@H]1CN([C@@H](C)CO)C(=O)c2cc(NC(=O)Nc3ccc(F)cc3)ccc2O[C@@H](C)CCCCO[C@@H]1CN(C)CC1CCCCC1	x	1	x
C[C@@H]1CN([C@@H](C)CO)C(=O)Cc2cc(NC(=O)Nc3ccc(C(F)(F)F)cc3)ccc2O[C@@H]1CN(C)Cc1ccc(Oc2ccccc2)cc1	-8	-1	74*
C[C@H](CO)N1C[C@H](C)[C@H](CN(C)Cc2ccccc2)Oc2ncc(-c3cc4ccccc4o3)cc2C1=O	x	-1	59*
Cc1ccc(S(=O)(=O)Nc2ccc3c(c2)CC(=O)N([C@H](C)CO)C[C@@H](C)[C@@H](CN(C)Cc2ccc(C(F)(F)F)cc2)O3)cc1	-10	x	61*
C[C@@H]1CN([C@H](C)CO)C(=O)c2cccc(NC(=O)C3CC3)c2O[C@H]1CN(C)Cc1ccc(Oc2ccccc2)cc1	-56	x	63*
C[C@@H]1CN([C@H](C)CO)C(=O)c2cccc(NC(=O)Nc3ccc4c(c3)OCO4)c2O[C@H]1CN(C)Cc1ccc(C(F)(F)F)cc1	-7	0	9
C[C@@H]1CCCCO[C@H](CN(C)Cc2ccc(C(F)(F)F)cc2)[C@@H](C)CN([C@H](C)CO)C(=O)c2cc(NC(=O)Nc3ccc(C(F)(F)F)cc3)ccc2O1	-38	1	71*
O=C(CCCCCCC(=O)Nc1ccccc1O)N/N=C/c1cc(Br)cc([N+](=O)[O-])c1O	-13	-1	7
C[C@H](CO)N1C[C@H](C)[C@H](CN(C)Cc2ccc3c(c2)OCO3)Oc2ncc(-c3ccc(F)cc3)cc2C1=O	x	0	19
Cc1cc(C(=O)Nc2cccc3c2O[C@H](CN(C)Cc2ccc(C(=O)Nc4ccccc4N)cc2)[C@@H](C)CN([C@@H](C)CO)C3=O)n(C)n1	0	x	46
COC(=O)CCCCCCC(=O)N/N=C/c1cc(Br)cs1	3	1	-17
C[C@@H]1CN([C@@H](C)CO)C(=O)Cc2cc(NS(=O)(=O)c3ccc(Cl)cc3)ccc2O[C@@H]1CN(C)Cc1ccc(-c2ccccc2)cc1	5	x	34
C[C@H](CO)N1C[C@H](C)[C@H](CN(C)Cc2ccc3c(c2)OCO3)Oc2ncc(-c3cc4ccccc4o3)cc2C1=O	x	-2	78*
O=C(O)CCCCCCC(=O)N/N=C/c1cc(O)ccc1Br	6	1	-20
C[C@H](CO)N1C[C@H](C)[C@H](CN(C)Cc2ccc(Cl)c(Cl)c2)Oc2ccc(NC(=O)Nc3ccc(C(F)(F)F)cc3)cc2C1=O	-25	-1	91*
C[C@@H]1CCCCO[C@@H](CN(C)Cc2ccc(Cl)c(Cl)c2)[C@@H](C)CN([C@@H](C)CO)C(=O)c2cc(NC(=O)Nc3cccc4ccccc34)ccc2O1	x	1	x
O=C(O)CCCCCC(=O)N/N=C/c1ccc(Br)o1	10	0	-14
C[C@H]1CN([C@@H](C)CO)C(=O)Cc2cc(NS(C)(=O)=O)ccc2O[C@@H]1CN(C)Cc1ccc(Cl)c(Cl)c1	3	1	64*
C[C@H]1CN([C@@H](C)CO)C(=O)c2cccc(NC(=O)NC3CCCCC3)c2O[C@H]1CN(C)Cc1ccc(Oc2ccccc2)cc1	-32	1	27
C[C@H](CO)N1C[C@H](C)[C@H](CN(C)Cc2ccc(C(F)(F)F)cc2)Oc2ccc(NS(=O)(=O)c3ccccc3)cc2C1=O	-19	x	66*
SMILES	INS-1E rescue	A1 apoptosis 2	T cruzi HTS
C[C@@H]1CN([C@@H](C)CO)C(=O)c2cccc(N(C)C)c2O[C@H]1CN(C)S(=O)(=O)c1cn(C)cn1	6	x	-6
C[C@@H]1CN([C@H](C)CO)C(=O)Cc2cc(NC(=O)Nc3ccc4c(c3)OCO4)ccc2O[C@H]1CN(C)Cc1ccccc1	-8	-1	-15
C[C@H](CO)N1C[C@H](C)[C@H](CN(C)C(=O)NC2CCCCC2)Oc2ncc(-c3ccc(F)cc3)cc2C1=O	x	x	-8
C[C@@H]1CN([C@H](C)CO)C(=O)c2cccc(NC(=O)c3ccncc3)c2O[C@@H]1CN(C)Cc1ccccc1	0	2	-12
Cc1nnc(Sc2ccc(/C=N/NC(=O)CCCCC(=O)NO)o2)n1C	9	0	-2
C[C@@H]1CN([C@@H](C)CO)C(=O)c2cccc(NC(=O)NC3CCCCC3)c2O[C@@H]1CN(C)Cc1ccc(Oc2ccccc2)cc1	-53	x	64*
C[C@H](CO)N1C[C@H](C)[C@H](CN(C)C)Oc2ncc(-c3ccccc3)cc2C1=O	x	-1	63*
C=CC[C@@]12N=C(c3ccc(OCCCO)cc3)O[C@@H]1c1ccccc1N(CCS(=O)(=O)c1ccccc1)C2=O	x	0	x
COc1ccc2nc(Cl)nc(NC3CCCCC3)c2c1	x	0	x
C[C@@H]1CN([C@H](C)CO)C(=O)c2cccc(NC(=O)Nc3cccc4ccccc34)c2O[C@@H]1CN(C)Cc1ccc(C(=O)Nc2ccccc2N)cc1	x	0	x
O=C(O)CCCCCCC(=O)N/N=C/c1cc(Br)cc(Br)c1O	29	1	-9
C[C@H](CO)N1C[C@H](C)[C@@H](CN(C)C(=O)Nc2ccc3c(c2)OCO3)Oc2c(NS(=O)(=O)c3cccs3)cccc2C1=O	8	x	7
COc1ccc(/C=N/NC(=O)c2cccc(C(=O)NO)c2)cc1Br	-4	0	-15
COc1ccc(C#Cc2cnc3c(c2)C(=O)N([C@H](C)CO)C[C@H](C)[C@H](CN(C)S(=O)(=O)c2ccc(C)cc2)O3)cc1OC	x	0	34
CN(C)c1ccc(/C=N/NC(=O)CCCCC(=O)NO)cc1	33	0	11
C[C@H](CO)N1C[C@H](C)[C@@H](CN(C)Cc2ccc(-c3ccccc3)cc2)Oc2ccc(NC(=O)NC3CCCCC3)cc2CC1=O	x	-1	x
O=C(Nc1ccccc1)c1ccc(CNc2nccc(-c3cccnc3)n2)cc1	x	0	x

Source: PubChem
